Source: ChEMBL document CHEMBL3102750 (J Med Chem, 2013)

Assays:
[1] = target: T1, Muscarinic acetylcholine receptor M5 (Homo sapiens, UniProt P08912); assay: Negative allosteric modulation of human muscarinic acetylcholine receptor M5 expressed in CHO cells assessed as inhibition of acetylcholine-induced calcium mobilization incubated for 150 secs prior to acetylcholine induction by Fluo-4 AM staining-based fluorescence assay; type: functional, cell-based
T1 sequence (P08912 whole entry): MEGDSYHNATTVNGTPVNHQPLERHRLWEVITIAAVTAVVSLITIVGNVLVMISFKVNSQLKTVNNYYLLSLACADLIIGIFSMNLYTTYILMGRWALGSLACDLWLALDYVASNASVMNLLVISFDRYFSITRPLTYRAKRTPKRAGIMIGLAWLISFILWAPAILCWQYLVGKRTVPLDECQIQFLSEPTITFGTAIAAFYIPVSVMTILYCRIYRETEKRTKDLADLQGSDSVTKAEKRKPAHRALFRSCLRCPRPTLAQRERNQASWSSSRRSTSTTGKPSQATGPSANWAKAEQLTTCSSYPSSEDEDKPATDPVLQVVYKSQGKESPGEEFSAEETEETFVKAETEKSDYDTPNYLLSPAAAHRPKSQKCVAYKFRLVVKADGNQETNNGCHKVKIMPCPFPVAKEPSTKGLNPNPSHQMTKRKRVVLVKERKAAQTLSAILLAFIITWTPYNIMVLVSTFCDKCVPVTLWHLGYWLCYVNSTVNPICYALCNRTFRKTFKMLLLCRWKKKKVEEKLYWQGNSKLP

[2] = target: T2, Muscarinic acetylcholine receptor M5 (Rattus norvegicus, UniProt P08911); assay: Negative allosteric modulation of rat muscarinic acetylcholine receptor M5 expressed in CHO cells assessed as inhibition of acetylcholine-induced calcium mobilization incubated for 150 secs prior to acetylcholine induction by Fluo-4 AM staining-based fluorescence assay; type: functional, cell-based
T2 sequence (P08911 whole entry): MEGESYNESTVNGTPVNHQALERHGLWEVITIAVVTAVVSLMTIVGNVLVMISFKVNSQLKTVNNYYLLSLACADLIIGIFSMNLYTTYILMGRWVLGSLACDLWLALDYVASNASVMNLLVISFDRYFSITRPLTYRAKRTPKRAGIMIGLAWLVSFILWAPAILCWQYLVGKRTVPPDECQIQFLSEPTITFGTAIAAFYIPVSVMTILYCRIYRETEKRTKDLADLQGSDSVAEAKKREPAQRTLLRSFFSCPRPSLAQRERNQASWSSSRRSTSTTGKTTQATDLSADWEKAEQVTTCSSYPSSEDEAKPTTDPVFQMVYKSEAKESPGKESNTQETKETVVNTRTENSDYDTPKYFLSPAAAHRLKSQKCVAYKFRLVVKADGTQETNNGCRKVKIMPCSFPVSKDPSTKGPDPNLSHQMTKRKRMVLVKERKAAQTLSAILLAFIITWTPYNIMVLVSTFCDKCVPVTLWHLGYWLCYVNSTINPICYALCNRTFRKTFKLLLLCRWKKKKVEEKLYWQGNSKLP

[3] = target: T3, Muscarinic acetylcholine receptor M2 (Rattus norvegicus, UniProt P10980); assay: Negative allosteric modulation of rat muscarinic acetylcholine receptor M2 expressed in CHO cells assessed as inhibition of acetylcholine-induced calcium mobilization incubated for 150 secs prior to acetylcholine induction by Fluo-4 AM staining-based fluorescence assay; type: functional, cell-based
T3 sequence (P10980 whole entry): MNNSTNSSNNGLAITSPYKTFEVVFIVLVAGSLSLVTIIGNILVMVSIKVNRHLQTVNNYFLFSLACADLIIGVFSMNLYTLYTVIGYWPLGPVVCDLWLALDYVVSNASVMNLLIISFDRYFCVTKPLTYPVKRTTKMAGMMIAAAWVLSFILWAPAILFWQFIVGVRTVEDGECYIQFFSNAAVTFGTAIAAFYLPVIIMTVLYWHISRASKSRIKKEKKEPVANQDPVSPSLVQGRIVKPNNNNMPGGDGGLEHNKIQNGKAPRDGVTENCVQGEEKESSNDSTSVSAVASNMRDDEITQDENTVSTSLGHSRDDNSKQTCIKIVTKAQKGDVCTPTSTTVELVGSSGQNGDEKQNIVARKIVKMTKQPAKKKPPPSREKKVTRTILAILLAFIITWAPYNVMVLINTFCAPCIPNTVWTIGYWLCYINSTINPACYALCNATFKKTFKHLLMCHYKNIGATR

[4] = Fraction unbound in Sprague-Dawley rat brain at 5 uM after 4 hrs by equilibrium dialysis method; type: ADME, tissue-based
In short: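 Nonspecific binding measured in rat brain homogenate to give unbound fraction in brain (fu,br).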

Cytochrome P450 3A4 = Cytochrome P450 3A4 (Homo sapiens, UniProt P08684); assay: Inhibition of CYP3A4 in human liver microsomes using midazolam as substrate preincubated for 15 mins followed by NADPH addition measured after 8 mins by LC/MS/MS analysis; type: ADME
Cytochrome P450 1A2 = target: T4, Cytochrome P450 1A2 (Homo sapiens, UniProt P05177); assay: Inhibition of CYP1A2 in human liver microsomes using phenacetin as substrate preincubated for 15 mins followed by NADPH addition measured after 8 mins by LC/MS/MS analysis; type: ADME
T4 sequence (P05177 whole entry): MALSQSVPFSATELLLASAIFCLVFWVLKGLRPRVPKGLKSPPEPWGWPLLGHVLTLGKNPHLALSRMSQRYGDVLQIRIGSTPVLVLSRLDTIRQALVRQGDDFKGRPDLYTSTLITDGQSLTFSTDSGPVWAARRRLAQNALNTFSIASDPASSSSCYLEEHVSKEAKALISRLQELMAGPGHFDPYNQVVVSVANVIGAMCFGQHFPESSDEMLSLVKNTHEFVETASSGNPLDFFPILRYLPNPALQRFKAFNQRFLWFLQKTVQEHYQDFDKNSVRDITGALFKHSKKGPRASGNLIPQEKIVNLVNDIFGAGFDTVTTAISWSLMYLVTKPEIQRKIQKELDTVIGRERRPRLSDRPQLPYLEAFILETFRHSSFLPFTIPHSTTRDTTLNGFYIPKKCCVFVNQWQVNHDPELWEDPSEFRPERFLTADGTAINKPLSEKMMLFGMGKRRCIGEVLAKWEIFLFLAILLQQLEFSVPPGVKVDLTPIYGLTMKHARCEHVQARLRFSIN

Cytochrome P450 2C9 = Cytochrome P450 2C9 (Homo sapiens, UniProt P11712); assay: Inhibition of CYP2C9 in human liver microsomes using diclofenac as substrate preincubated for 15 mins followed by NADPH addition measured after 8 mins by LC/MS/MS analysis; type: ADME
Cytochrome P450 2D6 = Cytochrome P450 2D6 (Homo sapiens, UniProt P10635); assay: Inhibition of CYP2D6 in human liver microsomes using dextromethorphan as substrate preincubated for 15 mins followed by NADPH addition measured after 8 mins by LC/MS/MS analysis; type: ADME
[5] = Plasma clearance in Sprague-Dawley rat at 1 mg/kg, iv; type: ADME, organism-based; design: dose 1 mg/kg, route intravenous
Cynomolgus monkey = assay: Volume of distribution at steady state in cynomolgus monkey at 1 mg/kg, iv; type: ADME, organism-based, Macaca fascicularis; design: dose 1 mg/kg, route intravenous; settings: in vivo
[6] = Ratio of brain to plasma partition coefficient in Sprague-Dawley rat at 10 mg/kg, po measured at 1 hr; type: ADME, organism-based; design: dose 10 mg/kg, route oral
In short: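 Oral CNS distribution study in male Sprague-Dawley rats (n=2), 10 mg/kg; brain and plasma sampled one hour post-dose. Total (Kp) and unbound (Kp,uu) brain-plasma partition coefficients calculated, with unbound fractions from plasma and brain homogenate binding.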

Sequence of Cytochrome P450 3A4 (P08684 whole entry): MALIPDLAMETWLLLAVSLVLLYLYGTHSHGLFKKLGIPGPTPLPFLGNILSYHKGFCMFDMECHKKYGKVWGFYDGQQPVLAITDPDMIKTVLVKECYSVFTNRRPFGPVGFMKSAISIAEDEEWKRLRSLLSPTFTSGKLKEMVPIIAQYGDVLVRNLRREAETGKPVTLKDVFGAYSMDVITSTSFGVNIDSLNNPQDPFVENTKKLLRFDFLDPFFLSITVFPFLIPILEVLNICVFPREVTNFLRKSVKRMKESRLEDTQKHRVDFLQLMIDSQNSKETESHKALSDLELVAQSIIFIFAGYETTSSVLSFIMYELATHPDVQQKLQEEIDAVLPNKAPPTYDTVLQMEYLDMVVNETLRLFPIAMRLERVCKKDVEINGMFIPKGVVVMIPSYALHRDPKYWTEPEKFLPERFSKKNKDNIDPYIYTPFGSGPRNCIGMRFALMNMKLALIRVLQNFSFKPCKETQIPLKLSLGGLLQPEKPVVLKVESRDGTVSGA
Sequence of Cytochrome P450 2C9 (P11712 whole entry): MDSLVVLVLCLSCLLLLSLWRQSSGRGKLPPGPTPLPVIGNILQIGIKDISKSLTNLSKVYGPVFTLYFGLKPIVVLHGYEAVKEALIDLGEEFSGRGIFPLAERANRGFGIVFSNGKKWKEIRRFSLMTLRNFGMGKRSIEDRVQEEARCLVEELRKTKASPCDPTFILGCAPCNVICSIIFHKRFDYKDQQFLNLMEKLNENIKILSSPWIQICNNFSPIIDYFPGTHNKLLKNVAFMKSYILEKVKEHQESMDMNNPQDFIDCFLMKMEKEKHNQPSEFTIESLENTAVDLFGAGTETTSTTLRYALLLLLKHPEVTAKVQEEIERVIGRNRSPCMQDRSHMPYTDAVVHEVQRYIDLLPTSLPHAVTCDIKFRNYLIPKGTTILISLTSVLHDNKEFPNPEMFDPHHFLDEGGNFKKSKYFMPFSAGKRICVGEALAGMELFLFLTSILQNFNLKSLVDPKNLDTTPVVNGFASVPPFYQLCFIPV
Sequence of Cytochrome P450 2D6 (P10635 whole entry): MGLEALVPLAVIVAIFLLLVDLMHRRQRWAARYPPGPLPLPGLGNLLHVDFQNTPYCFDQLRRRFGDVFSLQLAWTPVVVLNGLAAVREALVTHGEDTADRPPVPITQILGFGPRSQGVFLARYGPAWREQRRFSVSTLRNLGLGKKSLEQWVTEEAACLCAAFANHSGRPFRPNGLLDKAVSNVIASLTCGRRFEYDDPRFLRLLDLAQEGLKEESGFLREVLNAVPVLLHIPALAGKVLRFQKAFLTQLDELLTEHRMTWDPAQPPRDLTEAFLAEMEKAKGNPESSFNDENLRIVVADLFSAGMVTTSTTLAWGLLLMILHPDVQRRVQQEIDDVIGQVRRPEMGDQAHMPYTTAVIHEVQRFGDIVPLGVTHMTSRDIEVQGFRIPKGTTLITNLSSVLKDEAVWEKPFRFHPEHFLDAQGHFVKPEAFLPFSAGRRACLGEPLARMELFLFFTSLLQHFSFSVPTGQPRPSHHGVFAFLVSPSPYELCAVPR

For `O=C(c1ccc(F)c(F)c1)N1CCN2C(=O)c3ccccc3C12c1ccccc1` (configuration not stated), the IC50 [1] was 1.05 µM, the IC50 [2] was 2.1 µM and the IC50 [3] was over 30 µM.

With `O=C(c1ccc(F)c(F)c1)N1CCN2C(=O)c3ccccc3[C@@]12c1ccc(Cl)cc1` the IC50 [3] was over 30 µM, the Fu [4] was 0.003 and the IC50 (Cytochrome P450 3A4) was 16 µM. The IC50 (Cytochrome P450 1A2) was 25 µM, the IC50 (Cytochrome P450 2C9) was 7.4 µM and the IC50 (Cytochrome P450 2D6) was 26 µM. For the same compound, the clearance [5] was 2.5 mL/min/kg, the Vdss (Cynomolgus monkey) was 1.9 L/kg and the BPR [6] was 1.8.
